Laboratory results published in ChEMBL document CHEMBL4007430, “Synthesis and Cytostatic and Antiviral Profiling of Thieno-Fused 7-Deazapurine Ribonucleosides” (J Med Chem, 2017).

Key:
[1] = Cytotoxicity against mrp-1/mdr-1 overexpressing human CEM-DNR-bulk cells assessed as cell growth inhibition after 72 hrs by MTS assay; format: functional, cell-based
Summary of the method: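 Cells were exposed to compound for 3 days, then stained with MTS as a quantitative metabolic read-out.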

[2] = system: A549; assay: Cytotoxicity against human A549 cells assessed as cell growth inhibition after 72 hrs by MTS assay; format: functional, cell-based; details: A549, 72 h
Summary of the method: (§1)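 Cells were exposed to compound for 3 days, then stained with MTS as a quantitative metabolic read-out. IC50 is the concentration that inhibits cell growth by 50%.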

[3] = system: CCRF-CEM; assay: Inhibition of RNA synthesis in human CCRF-CEM cells assessed as decrease in BrU incorporation by measuring synthesized RNA levels at IC50 after 24 hrs by propidium iodide staining-based flow cytometric method (reference value: 53.09%); format: functional
[4] = system: CCRF-CEM; assay: Cytotoxicity against human CCRF-CEM cells assessed as cell growth inhibition after 72 hrs by MTS assay
[5] = system: HCT-116; assay: Cytotoxicity against human HCT116 cells assessed as cell growth inhibition after 72 hrs by MTS assay; format: functional, cell-based; details: HCT-116, 72 h; summary of the method: as §1
[6] = system: CCRF-CEM; assay: Inhibition of mitosis in human CCRF-CEM cells assessed as pH3Ser10 positive cells after 24 hrs by flow cytometric analysis; format: functional, cell-based
[7] = system: HeLa S3; assay: Cytotoxicity against human HeLaS3 cells assessed as reduction in cell viability after 72 hrs by XTT assay; format: functional, cell-based; details: HeLa S3, 72 h
Summary of the method: (§2)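 Cells were incubated with compound for 3 days. Viability was then measured with the XTT tetrazolium assay.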

[8] = Drug level in human BJ cells at 10 umol/L measured per 5 x 10^5 cells after 3 hrs by UPLC-MS/MS analysis; format: ADME, cell-based; details: 10 µM
[9] = system: CCRF-CEM; assay: Cell cycle arrest in human CCRF-CEM cells assessed as accumulation at S phase at 5 times IC50 after 24 hrs by propidium iodide staining-based flow cytometric analysis (reference value: 44.20%); format: functional
[10] = system: CCRF-CEM; assay: Inhibition of DNA synthesis in human CCRF-CEM cells assessed as decrease in BrdU incorporation by measuring synthesized DNA levels at IC50 after 24 hrs by propidium iodide staining-based flow cytometric analysis (reference value: 52.66%); format: functional
[11] = Drug level in human BJ cells at 1 umol/L measured per 5 x 10^5 cells after 3 hrs by UPLC-MS/MS analysis; format: ADME, cell-based; details: 1 µM
[12] = Drug level in human HCT116 cells at 10 umol/L measured per 5 x 10^5 cells after 1 hr by UPLC-MS/MS analysis; format: ADME, cell-based; details: hct-116, 1 h, 10 µM
[13] = system: Hepatitis C virus; assay: Anti-HCV activity against Hepatitis C virus genotype 1b infected in human Huh7 replicon cells after 96 hrs by luciferase reporter gene assay; format: functional, cell-based, Hepacivirus hominis; details: Huh-7, 96 h
[14] = system: HepG2; assay: Cytotoxicity against human HepG2 cells assessed as reduction in cell viability after 72 hrs by XTT assay; format: functional, cell-based; details: HepG2, 72 h; summary of the method: as §2
[15] = system: CCRF-CEM; assay: Cell cycle arrest in human CCRF-CEM cells assessed as accumulation at S phase at IC50 after 24 hrs by propidium iodide staining-based flow cytometric analysis (reference value: 44.20%); format: functional
[16] = system: BJ; assay: Cytotoxicity against human BJ cells assessed as cell growth inhibition after 72 hrs by MTS assay; format: cell-based; summary of the method: as §1
[17] = system: U2OS; assay: Cytotoxicity against human U2OS cells assessed as cell growth inhibition after 72 hrs by MTS assay; format: functional, cell-based
[18] = system: CCRF-CEM; assay: Cell cycle arrest in human CCRF-CEM cells assessed as accumulation at G0/G1 phase at IC50 after 24 hrs by propidium iodide staining-based flow cytometric analysis (reference value: 41.11%); format: functional
[19] = Drug level in human HCT116 cells at 1 umol/L measured per 5 x 10^5 cells after 3 hrs by UPLC-MS/MS analysis; format: ADME, cell-based; details: hct-116, 3 h, 1 µM
[20] = system: CCRF-CEM; assay: Cell cycle arrest in human CCRF-CEM cells assessed as accumulation at G2/M phase at IC50 after 24 hrs by propidium iodide staining-based flow cytometric analysis (reference value: 14.70%); format: functional
[21] = system: CCRF-CEM; assay: Cell cycle arrest in human CCRF-CEM cells assessed as accumulation at G0/G1 phase at 5 times IC50 after 24 hrs by propidium iodide staining-based flow cytometric analysis (reference value: 41.11%); format: functional
[22] = system: K562; assay: Cytotoxicity against human K562 cells assessed as cell growth inhibition after 72 hrs by MTS assay; format: functional, cell-based; details: K562, 72 h; summary of the method: as §1
[23] = system: HL-60; assay: Cytotoxicity against human HL60 cells assessed as reduction in cell viability after 72 hrs by XTT assay; format: functional, cell-based; details: HL-60, 72 h; summary of the method: as §2
[24] = system: CCRF-CEM; assay: Cell cycle arrest in human CCRF-CEM cells assessed as accumulation at G2/M phase at 5 times IC50 after 24 hrs by propidium iodide staining-based flow cytometric analysis (reference value: 14.70%); format: functional
[25] = system: CCRF-CEM; assay: Inhibition of mitosis in human CCRF-CEM cells assessed as pH3Ser10 positive cells at IC50 after 24 hrs by flow cytometric analysis (reference value: 1.74%); format: functional
[26] = Cytotoxicity against human K562-TAX cells assessed as cell growth inhibition after 72 hrs by MTS assay; format: functional, cell-based; summary of the method: as §1
[27] = system: CCRF-CEM; assay: Inhibition of DNA synthesis in human CCRF-CEM cells assessed as decrease in BrdU incorporation by measuring synthesized DNA levels at 5 times IC50 after 24 hrs by propidium iodide staining-based flow cytometric analysis (reference value: 52.66%); format: functional
[28] = Drug level in human HCT116 cells at 1 umol/L measured per 5 x 10^5 cells after 1 hr by UPLC-MS/MS analysis; format: ADME, cell-based; details: hct-116, 1 h, 1 µM
[29] = system: HCT-116; assay: Cytotoxicity against p53 deficient human HCT116 cells assessed as cell growth inhibition after 72 hrs by MTS assay; format: functional, cell-based; details: HCT-116, 72 h; summary of the method: as §1
[30] = system: CCRF-CEM; assay: Induction of apoptosis in human CCRF-CEM cells assessed as accumulation at subG1 phase at IC50 after 24 hrs by propidium iodide staining-based flow cytometric analysis (reference value: 2.32%); format: functional
[31] = system: CCRF-CEM; assay: Induction of apoptosis in human CCRF-CEM cells assessed as accumulation at subG1 phase at 5 times IC50 after 24 hrs by propidium iodide staining-based flow cytometric analysis (reference value: 2.32%); format: functional
[32] = Drug level in human BJ cells at 10 umol/L measured per 5 x 10^5 cells after 1 hr by UPLC-MS/MS analysis; format: ADME, cell-based; details: 10 µM
[33] = system: CCRF-CEM; assay: Inhibition of RNA synthesis in human CCRF-CEM cells assessed as decrease in BrU incorporation by measuring synthesized RNA levels at 5 times IC50 after 24 hrs by propidium iodide staining-based flow cytometric method (reference value: 53.09%); format: functional
[34] = system: MRC5; assay: Cytotoxicity against human MRC5 cells assessed as cell growth inhibition after 72 hrs by MTS assay; format: cell-based; details: MRC5, 72 h; summary of the method: as §1
[35] = system: CCRF-CEM; assay: Inhibition of mitosis in human CCRF-CEM cells assessed as pH3Ser10 positive cells at 5 times IC50 after 24 hrs by flow cytometric analysis (reference value: 1.74%); format: functional
[36] = Cytotoxicity against human HuH7 cells; format: cell-based, Huh-7
[37] = system: Hepatitis C virus; assay: Anti-HCV activity against Hepatitis C virus genotype 2a infected in human Huh7 replicon cells after 96 hrs by luciferase reporter gene assay; format: functional, cell-based, Hepacivirus hominis; details: Huh-7, 96 h
[38] = Drug level in human HCT116 cells at 10 umol/L measured per 5 x 10^5 cells after 3 hrs by UPLC-MS/MS analysis; format: ADME, cell-based; details: hct-116, 3 h, 10 µM

Structure (SMILES) | IC50 [1] [nM] | IC50 [2] [nM] | BrU+ cells (%) [3] [%] | IC50 [4] [nM] | IC50 [5] [nM] | Activity [6] | IC50 [7] [nM] | Activity [9] [%] | BrdU+ cells (%) [10] [%] | EC50 [13] [nM] | IC50 [14] [nM] | Activity [15] [%] | IC50 [16] [nM] | IC50 [17] [nM] | Activity [18] [%] | Activity [20] [%] | Activity [21] [%] | IC50 [22] [nM] | IC50 [23] [nM] | Activity [24] [%] | other results
CSc1ncnc2c1c1ccsc1n2[C@@H]1O[C@H](CO)[C@@H](O)[C@H]1O | > 50000 | 800 | 37.25 | 200 | 200 | Dose-dependent effect | 300 | 53.26 | 52.99 | 130 | 680 | 47.81 | 6900 | 350 | 40.36 | 11.83 | 33.16 | 510 | 860 | 13.58 | Drug uptake [8]: 633.7 pmol; Drug uptake [11]: 253.6 pmol; Drug uptake [12]: 320.7 pmol; Drug uptake [19]: 293.6 pmol; pH3Ser10+ cells (%) [25]: 1.36%; IC50 [26]: > 50000 nM; BrdU+ cells (%) [27]: 56.64%; Drug uptake [28]: 278.5 pmol; IC50 [29]: 270 nM; Activity [30]: 2.79%; Activity [31]: 3.53%; Drug uptake [32]: 331.6 pmol; BrU+ cells (%) [33]: 23.92%; IC50 [34]: 46000 nM; pH3Ser10+ cells (%) [35]: 1.13%; CC50 [36]: > 44400 nM; EC50 [37]: 800 nM; Drug uptake [38]: 444 pmol
COc1ncnc2c1c1ccsc1n2[C@@H]1O[C@H](CO)[C@@H](O)[C@H]1O | > 50000 | 1230 | 28.75 | 220 | 610 | Dose-dependent effect | 230 | 63.97 | 62.59 | 230 | 1330 | 45.01 | 7490 | 930 | 35.73 | 19.25 | 23.76 | 1060 | 570 | 12.27 | pH3Ser10+ cells (%) [25]: 1.17%; IC50 [26]: 11100 nM; BrdU+ cells (%) [27]: 55.12%; IC50 [29]: 640 nM; Activity [30]: 2.55%; Activity [31]: 11.22%; BrU+ cells (%) [33]: 8.31%; IC50 [34]: > 50000 nM; pH3Ser10+ cells (%) [35]: 0.38%; CC50 [36]: > 44400 nM; EC50 [37]: 400 nM
